High-throughput results (PubChem BioAssay)
This is a sample that favours compounds with a hit; in the whole collection about 2.9% have one here.
SIRT5 block: SIRT5 desuccinylase inhibitors, primary screen, biochemical, fluorescence imaging, single point, set 5. NAD-dependent protein deacylase sirtuin-5, mitochondrial (Homo sapiens), Q9NXA8. Purified SirT5, succinyl-peptide AMC, trypsin-coupled fluorescence. inhibition, % at 15 µM. 330,000 tested, 1.1% active. AID 652115, 2013; in the data active = inhibition above about 15%; inconclusive = no clear call, values can overlap the other calls
DENV2 CPE: inhibitors of DENV2 cytopathic effect, primary screen, cell-based, plate reader, single concentration | DENV2-infected cells, cytopathic effect rescue | CPE inhibition, % at 9.99 µM | 350,000 tested, 1.7% active; in the data active = CPE inhibition above about 20%, passing the limit was not always enough; inconclusive = no clear call, values can overlap the other calls; tested in BHK-21 cells;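 also: 0% = median of neutral control wells and 100% = median of positive control wells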
E-selectin induc: E-selectin induction in HUVECs, primary screen, imaging, HUVEC, immunofluorescence imaging, single point. normalized: neutral wells 0, TNF-alpha wells 100. 260,000 tested, 0.37% active. P16581. activation, % at 7.58 µM. AID 686992, 2013;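 active = mean E-selectin-positive cell signal at least 10% of the positive control, reached in at least 60% of replicates, without over 20% cell loss; inconclusive = no rule given, readout overlaps actives, possibly toxicity-flagged; inactive = the rest, including those meeting only one limit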
Target sequence (P16581 whole entry, looked up): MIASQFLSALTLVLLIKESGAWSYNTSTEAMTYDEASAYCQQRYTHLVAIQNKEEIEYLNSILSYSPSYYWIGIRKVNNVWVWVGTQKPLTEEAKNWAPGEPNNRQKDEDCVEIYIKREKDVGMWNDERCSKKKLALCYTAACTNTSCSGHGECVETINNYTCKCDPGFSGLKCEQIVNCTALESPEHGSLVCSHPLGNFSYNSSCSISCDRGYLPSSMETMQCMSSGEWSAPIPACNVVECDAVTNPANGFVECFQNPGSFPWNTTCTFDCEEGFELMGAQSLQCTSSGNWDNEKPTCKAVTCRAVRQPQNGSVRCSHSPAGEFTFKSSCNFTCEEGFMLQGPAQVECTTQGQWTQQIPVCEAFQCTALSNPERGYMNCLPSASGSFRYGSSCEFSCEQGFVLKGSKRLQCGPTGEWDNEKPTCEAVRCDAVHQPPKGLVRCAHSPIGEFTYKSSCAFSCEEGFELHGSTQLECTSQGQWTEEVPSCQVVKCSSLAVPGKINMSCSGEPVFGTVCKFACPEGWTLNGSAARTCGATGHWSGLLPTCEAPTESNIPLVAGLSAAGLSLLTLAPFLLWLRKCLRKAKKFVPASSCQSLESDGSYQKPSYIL
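Test system: HUVEC; input: 3,000 HUVEC/well; measured by: immunofluorescence imaging; read-out: % PE-positive cells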
Numbers without * were called inactive; u = inconclusive; x = no result shown; + = active, no number.

SMILES	SIRT5 block	DENV2 CPE	E-selectin induc
COc1cc2[nH]c(=O)n(CCCCCC(=O)NC3CCCC3)c(=O)c2cc1OC	-9	-4	0
CNC[C@@H]1Oc2ncc(C#Cc3ccccc3F)cc2C(=O)N([C@H](C)CO)C[C@@H]1C	x	x	0
Cc1ccc(/C=C2\C(=O)ON=C2c2ccccc2)o1	15*	-5	x
O=C(N[C@@H]1CC[C@@H](CCNC(=O)C2CCCCC2)O[C@@H]1CO)c1ccncc1	3	-9	0
O=C(/C=C1\OCc2cc(OCc3ccccc3)ccc21)OCc1ccccc1	-2	-2	0
C[C@@H]1CCCCO[C@@H](CN(C)Cc2ccc(Cl)c(Cl)c2)[C@@H](C)CN([C@H](C)CO)C(=O)c2cc(NS(=O)(=O)c3ccc(F)cc3)ccc2O1	2	-7	0
Cn1c(CSCc2ccc(Cl)cc2)nnc1SCC(=O)Nc1nccs1	-4	x	x
C[C@@H](NC(=O)c1ncn2c1c(=O)[nH]c1cccnc12)c1ccccc1	-13	3	2
NS(=O)(=O)c1ccc(Sc2nc3ccccc3s2)c([N+](=O)[O-])c1	-2	-8	x
CCOCCCNc1nc(C(F)(F)F)nc2c1nnn2Cc1ccccc1Cl	-3	-3	0
O=C(CCNS(=O)(=O)c1ccc(Br)s1)NC1CCCC1	20*	x	x
CC(C)[C@@H]1COC(c2cccc(C3=N[C@H](C(C)C)CO3)n2)=N1	x	-11	x
COc1ccc(-c2ccc([C@@H]3[C@H]4CN(C(=O)NC(C)C)CCCCN4[C@H]3CO)cc2)cc1	0	-8	0
Cc1cc(OC(F)F)ccc1NC(=S)NCCc1ccccc1	2	-1	0
O=C(CC1S/C(=N/N=C/c2ccco2)NC1=O)Nc1ccccc1 (stereo not drawn)	-13	x	1
CNC[C@@H]1Oc2ccc(NC(=O)Cn3cnnn3)cc2C(=O)N([C@@H](C)CO)C[C@@H]1C	1	-1	0
O=C(Nc1ccccc1F)N1CC(=O)N2[C@H](CO)[C@H](c3ccc(C#Cc4ccc(F)cc4)cc3)[C@@H]2C1	4	27*	0
CCCC#Cc1cnc2c(c1)C(=O)N([C@H](C)CO)C[C@@H](C)[C@@H](CN(C)C(=O)NC1CCCC1)O2	-5	45*	1
CN1C(=O)c2cc(NC(=O)c3ccc(C(F)(F)F)cc3)ccc2OC[C@@H]2O[C@H](CC(=O)NCc3ccc4c(c3)OCO4)CC[C@H]21	13	-15	0
Cc1ccc(-c2cnc3c(c2)C(=O)N([C@H](C)CO)C[C@H](C)[C@@H](CN(C)C(=O)Cc2ccncc2)O3)cc1	4	27*	0
Cc1ccc(S(=O)(=O)N2CCCCC2)cc1NC(=O)COC(=O)c1c(F)cccc1F	0	6	x
C[C@@H]1CN([C@@H](C)CO)C(=O)c2cc(C3=CCCCC3)cnc2O[C@H]1CN(C)C(=O)Cc1ccccc1	5	0	0
COCC(=O)Nc1ccc2c(c1)C(=O)N(C)C[C@@H](OC)[C@H](C)CN(Cc1cc(F)ccc1F)[C@H](C)CO2	-2	1	0
C[C@@H]1CN([C@@H](C)CO)C(=O)c2cc(N(C)C)ccc2O[C@H]1CN(C)C(=O)Nc1ccc2c(c1)OCO2	10	40*	-10
C[C@H](CO)N1C[C@H](C)[C@H](CN(C)Cc2ccc(Oc3ccccc3)cc2)Oc2c(NC(=O)C3CCOCC3)cccc2C1=O	-3	2	168*
SMILES	SIRT5 block	DENV2 CPE	E-selectin induc
COCc1nc2ccccc2n1Cc1ccccc1C	38*	-2	x
COCCCN(Cc1cccs1)S(=O)(=O)c1csc(C(N)=O)c1	-4	-7	x
CCOC(=O)c1cnc2nc(SC)nn2c1N	-1	11	x
Oc1ccc(N=Nc2ccccc2-c2nn[nH]n2)c(O)c1	17*	-1	-1
O=C(C[C@@H]1CC[C@H]2[C@@H](COC[C@@H](O)CN2C(=O)c2ccncc2)O1)NCc1ccc(-c2ccccc2)cc1	4	+	0
CCOc1ccccc1N1CCN(C(=O)c2cc(S(=O)(=O)N3CCCCC3)ccc2C)CC1	0	-6	-2
COc1ccccc1NC(=O)N[C@@H]1CC[C@@H](CCn2cc(C3(O)CCCC3)nn2)O[C@H]1CO	1	1	0
O=C(Cc1cccnc1)N1[C@@H]2CNc3ccccc3[C@@H]2[C@@H]1CO	-2	5	0
COc1ccccc1Oc1ccc(NC(=O)c2ccc(Cl)cc2)cc1	-4	0	-1
COc1ccc(NC(=O)N(C)C[C@@H]2Oc3ncc(C#Cc4ccc(F)cc4)cc3C(=O)N([C@H](C)CO)C[C@@H]2C)cc1	6	63*	0
COc1ccc2nc3cc(Cl)ccc3c(C#N)c2c1	-3	16	0
CCCC#Cc1ccc2c(c1)[C@@H]1[C@@H](CCN1S(=O)(=O)c1ccccc1C)[C@@H](CO)N2	18*	66*	1
C[C@@H]1CN([C@@H](C)CO)C(=O)c2cccc(NC(=O)c3ccc(-c4nccs4)cc3)c2O[C@H]1CN(C)C(=O)Nc1cccc2ccccc12	8	-4	x
CCc1ccc([C@@H]2CC=C(C(=O)O)[C@H](c3ccccc3)N2S(=O)(=O)c2ccc(C)cc2)cc1	1	-9	x
COc1ccc(S(=O)(=O)Nc2c(C)nn(C)c2C)cc1Br	-1	31*	0
O=C(CS(=O)c1ccccc1[N+](=O)[O-])Oc1ccc(Br)cc1 (stereo not drawn)	0	-1	x
COc1cccc(CNC(=O)[C@H]2CCCN2C(=O)C2CCCN2C(=O)c2ccc(OC)c(F)c2)c1 (stereo partly drawn)	0	28*	0
Cc1cc(C(=O)Nc2cccc3c2O[C@H](CN(C)Cc2ccc(Cl)c(Cl)c2)[C@H](C)CN([C@H](C)CO)C3=O)n(C)n1	0	4	0
COC(=O)C1=C(C)N(Cc2ccccc2C(F)(F)F)C(=NCc2ccc(C(F)(F)F)cc2)NC1CCc1ccccc1 (stereo not drawn)	x	4	0
COc1ccc(N2CCN(CC(=O)Nc3c(C)cccc3C)CC2)cc1	x	-9	0
O=C(NNc1c(F)c(F)cc(F)c1F)C1CCN(S(=O)(=O)c2ccccc2F)CC1	-3	43*	x
CCOC(=O)C1=CCN(S(=O)(=O)c2ccc(Cl)cc2)C1c1cccc(Cl)c1 (stereo not drawn)	-1	-1	0
C[C@@H]1CN([C@@H](C)CO)C(=O)c2cc(-c3cccnc3)cnc2O[C@@H]1CN(C)Cc1ccc(-c2ccccc2)cc1	3	37*	0
CCCC(=O)Nc1ccc2c(c1)OC[C@H](C)N(Cc1ccccc1F)C[C@H](C)[C@@H](OC)CN(C)C2=O	7	21*	0
Cc1cc2nn(-c3ccc(Cl)cc3)nc2cc1N	-1	-1	x
C[C@@H]1CN([C@@H](C)CO)S(=O)(=O)c2ccc(-c3cncnc3)cc2O[C@@H]1CN(C)Cc1ccccc1	3	5	0
